Sampled rows, rich in hits. Any-hit rate of the full collection: about 3.4%.
M1 ag – human M1 muscarinic receptor agonism. P11229. CHO-K1 hM1, Fluo-8 calcium fluorescence, agonist mode; 0% DMSO, 100% acetylcholine EC100. activation, % at 3 µM. 360,000 compounds, 0.33% hits. AID 588814;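 active = activation above the run's mean compound activation plus 3 SD, cut at about 16% in these data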;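 note: peak over basal fluorescence ratio within a 140 s kinetic read after compound addition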
Target sequence (P11229 whole entry, looked up): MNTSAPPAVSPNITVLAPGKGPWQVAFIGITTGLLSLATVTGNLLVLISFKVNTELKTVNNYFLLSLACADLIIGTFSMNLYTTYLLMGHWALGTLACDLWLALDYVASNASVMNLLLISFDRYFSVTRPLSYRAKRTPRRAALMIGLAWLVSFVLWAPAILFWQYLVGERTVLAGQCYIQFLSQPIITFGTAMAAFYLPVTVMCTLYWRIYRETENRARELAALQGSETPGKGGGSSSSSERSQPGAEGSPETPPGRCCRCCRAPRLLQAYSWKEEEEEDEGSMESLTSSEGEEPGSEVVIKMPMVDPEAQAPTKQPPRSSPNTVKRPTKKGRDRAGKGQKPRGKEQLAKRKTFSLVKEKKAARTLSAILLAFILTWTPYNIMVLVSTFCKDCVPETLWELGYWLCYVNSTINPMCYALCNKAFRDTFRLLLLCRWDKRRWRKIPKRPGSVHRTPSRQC
CHRM1 antagonist – blocks human M1 muscarinic receptor | AID 588852 | CHO-K1 hM1, Fluo-8 calcium fluorescence, ACh EC80 antagonist | 360,000 compounds, 1.3% hits | P11229 | inhibition, % at 3 µM;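 active = percent inhibition above its own plate's cutoff, namely the mean of that plate's compound wells plus 3 SD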;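 note: peak over basal fluorescence ratio during 140 s after agonist addition; 0% = ACh EC80 plus DMSO and 100% = DMSO alone without agonist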
TAAR1 antagonist – human TAAR1 antagonism; 360,000 compounds, 1.5% hits; inhibition, % at 3 µM; Q96RJ0; CHO RD-HGA16 TAAR1, Fluo-8 calcium fluorescence, antagonist;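 active = inhibition above a per-plate cutoff, the mean inhibition of test compounds on that plate plus 3 SD, cut at about 49% in these data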;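 note: 0% = DMSO plus EC80 beta-PEA response and 100% = DMSO alone without agonist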
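Material: RD-HGA16 CHO cells with stable hTAAR1 and Gα16; Dosing: single nominal final test compound concentration of 3 µM; Schedule: seeding 17-24 h prior, 75-min 37 °C, 30-min RT dye loading; Detection: kinetic Fluo-8 calcium fluorescence measurement; Measure: % inhibition from peak post-agonist over basal fluorescence ratio; Benchmarks: vehicle and agonist controls.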
CHRM1 PAM – potentiates human M1 receptor response to acetylcholine. P11229. CHO-K1 hM1, Fluo-8 calcium fluorescence, ACh EC20; 0% = ACh EC20, 100% = maximal ACh. activation, % at 3 µM. 360,000 compounds, 0.088% hits. AID 588819; in the data active = activation above about 19%, passing the limit was not always enough
TAAR1 agonist – agonists of human TAAR1; AID 624467; Q96RJ0; activation, % at 3 µM; 360,000 compounds, 0.99% hits; CHO RD-HGA16 TAAR1, Fluo-8 calcium fluorescence; vehicle wells 0%, saturating PEA agonist 100%;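 active = activation above the mean activation of all test compounds in the run plus 3 SD, cut at about 38% in these data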
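Benchmarks: low control DMSO, high control PEA (EC100); System: CHO RD-HGA16 cells carrying human TAAR1 plus Gα16; Detection: Fluo-8 fluorescence, 5 s baseline then 140 s kinetic read; Schedule: 17-24 h plating, Fluo-8 75 min 37 °C, 30 min RT; Read-out basis: % activation from peak over basal fluorescence ratio, DMSO-to-PEA scaled.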
Active calls of the source: *.

`Cn1cc([N+](=O)[O-])c(C(=O)Nc2ccc(-c3nc4ccccc4o3)cc2)n1` gave M1 ag 1, CHRM1 antagonist -7, TAAR1 antagonist 11, CHRM1 PAM 7 and TAAR1 agonist 8.
For CC(=O)N1c2ccccc2Sc2ccc3ccccc3c21 the results were M1 ag -7, CHRM1 antagonist -7, TAAR1 antagonist -13, CHRM1 PAM 2 and TAAR1 agonist -1.
CC(=O)c1cccc(NS(=O)(=O)c2ccc(-c3cnc(C4CC4)o3)cc2)c1 was read as M1 ag 4, CHRM1 antagonist 32*, TAAR1 antagonist 17, CHRM1 PAM -12 and TAAR1 agonist 4.
Screening CCCOc1ccc(N2C(=O)CC(NCc3ccc(S(N)(=O)=O)cc3)C2=O)cc1 (stereo unspecified) returned M1 ag -7, CHRM1 antagonist 17, TAAR1 antagonist -4, CHRM1 PAM -10 and TAAR1 agonist 1.
Screening O=C(CCN1CCN2CCCC2C1)N1c2ccccc2Sc2ccc(Cl)cc21 (stereo unspecified) returned M1 ag -9, CHRM1 antagonist 83*, TAAR1 antagonist -7, CHRM1 PAM -29 and TAAR1 agonist 0.
For CCCc1cc(C(=O)Nc2cccc3ccccc23)n(C)n1 the results were M1 ag -3, CHRM1 antagonist 7, TAAR1 antagonist -6, CHRM1 PAM -5 and TAAR1 agonist -1.
`CCOC(=O)c1cnc2c(CC)cccc2c1NCCN1CCOCC1` gave M1 ag -9, CHRM1 antagonist 64*, TAAR1 antagonist -15, CHRM1 PAM -26 and TAAR1 agonist 14.
`CC1(Oc2cccc(F)c2)CCN(Cc2ccc(-c3ccccn3)cc2)C1` (stereo unspecified) gave M1 ag -8, CHRM1 antagonist -2, TAAR1 antagonist 0, CHRM1 PAM -8 and TAAR1 agonist 3.
CCCC(O)(CCN1CCOCC1)c1ccc(Br)cc1 (stereo unspecified) was read as M1 ag -7, CHRM1 antagonist 78*, TAAR1 antagonist -5, CHRM1 PAM -28 and TAAR1 agonist 3.
O=C(c1ccc2c(=O)n3c(nc2c1)CCCCC3)N1CCN(C(c2ccccc2)c2ccccc2)CC1 was read as M1 ag -14, CHRM1 antagonist 79*, TAAR1 antagonist 4, CHRM1 PAM -34 and TAAR1 agonist 8.
`CCOc1ccc(-n2c(-c3ccccc3)c[n+]3c2CCC3)cc1` gave M1 ag -5, CHRM1 antagonist 38*, TAAR1 antagonist 16, CHRM1 PAM -15 and TAAR1 agonist 16.
COc1ccccc1CN(C)C[C@H]1OCc2cnnn2CCCC(=O)N([C@@H](C)CO)C[C@@H]1C was read as M1 ag -11, CHRM1 antagonist 102*, TAAR1 antagonist 7, CHRM1 PAM -34 and TAAR1 agonist 0.
Screening CSc1ncnc2c1ncn2CCCN1CCN(c2ncccn2)CC1 returned M1 ag -9, CHRM1 antagonist 31*, TAAR1 antagonist -9, CHRM1 PAM -16 and TAAR1 agonist 3.
CCOC(=O)C1CCCN(C2CC(=O)N(c3ccc(NC(C)=O)cc3)C2=O)C1 (stereo unspecified) was read as M1 ag 36*, CHRM1 antagonist 6, TAAR1 antagonist -15, CHRM1 PAM -12 and TAAR1 agonist 6.
Screening CC1=C(C)/C(=N\OS(=O)(=O)c2ccccc2)C=CC1=O returned M1 ag 8, CHRM1 antagonist 21* and CHRM1 PAM -9.
`CCOc1ncccc1C(=O)OCC(=O)Nc1ccc(C)c(S(=O)(=O)N(C)C)c1` gave M1 ag -2, CHRM1 antagonist 1, TAAR1 antagonist 27, CHRM1 PAM 1 and TAAR1 agonist 8.
Screening Cc1ccc(SCc2c(C(=O)N/N=C/c3ccccc3)nnn2-c2nonc2N)cc1 returned M1 ag -6, CHRM1 antagonist 1, TAAR1 antagonist 29, CHRM1 PAM 2 and TAAR1 agonist 1.
Screening CC1=C(C(=O)N2CCOCC2)CC(CC(=O)NCCCN(C)C)C(=O)N1CCCN1CCCC1=O (stereo unspecified) returned TAAR1 antagonist -10 and TAAR1 agonist 1.
For Cc1ccc(C(=O)OCC(=O)N(CCc2ccccc2)Cc2ccccc2)cc1S(=O)(=O)N1CCOCC1 the results were M1 ag -2, CHRM1 antagonist 14, TAAR1 antagonist 50*, CHRM1 PAM -6 and TAAR1 agonist 4.
Screening O=C(c1cc(-c2ccccc2)nc2ccccc12)N1N=C(C(F)F)CC1(O)C(F)F (stereo unspecified) returned M1 ag 7, CHRM1 antagonist -2, TAAR1 antagonist 0, CHRM1 PAM 22* and TAAR1 agonist 7.
`COC(=O)[C@]12CCCCC=C1N(CCc1ccc(OC)c(OC)c1)C(=O)[C@H](CC(=O)NCc1cccs1)C2` gave TAAR1 antagonist 30 and TAAR1 agonist 7.
`COc1cccc(-c2cnc3c(NC(C)=O)cc(-c4cc(OC)c(OC)c(OC)c4)cn23)c1` gave M1 ag -4, CHRM1 antagonist 7, TAAR1 antagonist 51*, CHRM1 PAM -10 and TAAR1 agonist 1.
`O=C(COc1ccccc1Cl)NCCCNC(=O)c1ccncc1` gave M1 ag -3, CHRM1 antagonist -11, TAAR1 antagonist 8, CHRM1 PAM 9 and TAAR1 agonist -3.
N#Cc1ccsc1NC(=O)CCN1CCN(C(c2ccccc2)c2ccccc2)CC1 was read as M1 ag -11, CHRM1 antagonist 30*, TAAR1 antagonist -1, CHRM1 PAM -23 and TAAR1 agonist -5.
`CCOC1=C2[C@H](c3ccccc3)N(S(=O)(=O)c3ccc(C)cc3)C(C(C)(C)C)[C@H]2C(C#N)(C#N)C(C#N)(C#N)C1` (stereo partly specified) gave M1 ag -6, CHRM1 antagonist -11, TAAR1 antagonist -13, CHRM1 PAM 4 and TAAR1 agonist 0.
Cc1sc2ncnc(NCC(c3ccccc3)N(C)C)c2c1C (stereo unspecified) was read as M1 ag -11, CHRM1 antagonist 57*, TAAR1 antagonist -15, CHRM1 PAM -31 and TAAR1 agonist 2.
For C=CCn1c(SCC(=O)Nc2cccc(C(=O)OC)c2)nnc1C(C)NC(=O)c1cccs1 (stereo unspecified) the results were M1 ag -6, CHRM1 antagonist -11, TAAR1 antagonist 0, CHRM1 PAM 10 and TAAR1 agonist 7.
Screening Cc1ccc(NC(=O)COC(=O)CC2CCCC2)cc1F returned M1 ag -4, CHRM1 antagonist -13, TAAR1 antagonist 4, CHRM1 PAM 8 and TAAR1 agonist 6.
`CCCCN(CCCC)Cc1cc(=O)oc2ccc3ccccc3c12` gave M1 ag -5, CHRM1 antagonist -18, TAAR1 antagonist -24, CHRM1 PAM -3 and TAAR1 agonist 0.
OC(c1cc(F)cc(Cl)c1)c1ncc(-c2ccccc2Cl)[nH]1 (stereo unspecified) was read as M1 ag -4, CHRM1 antagonist -8, TAAR1 antagonist -2, CHRM1 PAM 2 and TAAR1 agonist 4.
Screening C[C@@H]1CN([C@H](C)CO)C(=O)CCCn2nncc2CO[C@H]1CN(C)Cc1ccc(Oc2ccccc2)cc1 returned M1 ag -11, CHRM1 antagonist 54*, TAAR1 antagonist -18, CHRM1 PAM -32 and TAAR1 agonist 0.
`COC(=O)C1=C(C)N(c2cccc(C)c2)C(=O)/C1=C\c1cccs1` gave M1 ag -3, CHRM1 antagonist -13, TAAR1 antagonist -3, CHRM1 PAM 0 and TAAR1 agonist 48*.

Source: PubChem
